ChEMBL document CHEMBL1932946, “Design, synthesis and anticonvulsant evaluation of novel N-(4-substituted phenyl)-2-[4-(substituted) benzylidene]-hydrazinecarbothio amides” (Eur J Med Chem, 2012)
Activity calls are given as the source filed them. No cut-off for these calls is given here.

Tests used:
Mus musculus [1] = experiment: Neurotoxicity in albino CF-1 mouse assessed as minimum motor impairment at 300 mg/kg, ip after 0.5 hrs by rotarod test; type: toxicity, organism-based; parameters: dose 300 mg/kg, route intraperitoneal; details: in vivo
Procedure, shortened: (§1)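 Minimal motor impairment assessed in male CF-1 albino mice (18–25 g) at 0.5 and 4 h after i.p. doses of 30, 100 and 300 mg/kg, given in 0.5% methyl cellulose. Minimum dose toxic in half or more of mice recorded.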

Mus musculus [2] = experiment: Neurotoxicity in albino CF-1 mouse assessed as minimum motor impairment at 300 mg/kg, ip after 4 hrs by rotarod test; type: toxicity, organism-based; parameters: dose 300 mg/kg, route intraperitoneal; details: in vivo; procedure, shortened: as §1
[3] = Octanol-phosphate buffer partition coefficient, log P of the compound at 5 mg after 24 hrs by UV spectroscopic analysis; type: physicochemical
Procedure, shortened: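 5 mg compound added to 10 mL octanol plus 10 mL phosphate buffer in a stoppered tube. Mixture shaken mechanically 24 h at room temperature, then left 6 h in a separating funnel to equilibrate.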

Mus musculus [4] = experiment: Anticonvulsant activity in albino CF-1 mouse assessed as protection against 6 Hz psychomotor seizure at 100 mg/kg, ip after 0.5 hrs by minimal clonic seizure test; type: functional
Procedure, shortened: (§2)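 Male CF-1 albino mice (18–25 g) given compound i.p., suspended in 0.5% methyl cellulose, 100 mg/kg in screen. Four mice per time point challenged at 0.25, 0.5, 1.0, 2.0 and 4.0 h via corneal electrodes (32 mA, 3 s, 6 Hz). Protection = absence of psychomotor seizure (minimal clonic phase, automatistic behaviours). Scored as animals protected/tested.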

Mus musculus [5] = experiment: Anticonvulsant activity in albino CF-1 mouse assessed as protection against 6 Hz psychomotor seizure at 100 mg/kg, ip after 4 hrs by minimal clonic seizure test; type: functional, organism-based; parameters: dose 100 mg/kg; procedure, shortened: as §2
Mus musculus [6] = experiment: Anticonvulsant activity in albino CF-1 mouse assessed as protection against 6 Hz psychomotor seizure at 100 mg/kg, ip after 2 hrs by minimal clonic seizure test; type: functional; procedure, shortened: as §2
Mus musculus [7] = experiment: Anticonvulsant activity in albino CF-1 mouse assessed as protection against 6 Hz psychomotor seizure at 100 mg/kg, ip after 1 hr by minimal clonic seizure test; type: functional; procedure, shortened: as §2
Mus musculus [8] = experiment: Anticonvulsant activity in albino CF-1 mouse assessed as protection against 6 Hz psychomotor seizure at 100 mg/kg, ip after 0.25 hrs by minimal clonic seizure test; type: functional; procedure, shortened: as §2

SMILES | logP at 24 h [3] | Activity (Mus musculus [1]) | Activity (Mus musculus [2]) | Activity (Mus musculus [4]) | Activity (Mus musculus [5]) | Activity (Mus musculus [6]) | Activity (Mus musculus [7]) | Activity (Mus musculus [8]) | Activity (Mus musculus [8]; route intraperitoneal) [%] | Activity (Mus musculus [4]; route intraperitoneal) [%] | Activity (Mus musculus [6]; route intraperitoneal) [%] | Activity (Mus musculus [7]; route intraperitoneal) [%]
O=[N+]([O-])c1ccc(Oc2ccc(/C=N/NC(=S)Nc3ccc(Br)cc3)cc2)cc1 | 5.68 | Non-toxic | Non-toxic |  |  |  |  |  |  |  |  | 
Cc1ccc(Oc2ccc(/C=N/NC(=S)Nc3ccc(Br)cc3)cc2)cc1 | 6.17 | Non-toxic | Non-toxic | Active | inactive | inactive | Active | inactive |  |  |  | 
Cc1ccc(Oc2ccc(/C=N/NC(=S)Nc3ccc(Cl)cc3)cc2)cc1 | 5.97 | Non-toxic | Non-toxic |  |  |  |  |  |  |  |  | 
S=C(N/N=C/c1ccc(Oc2ccc(Br)cc2)cc1)Nc1ccc(Cl)cc1 | 6.37 | Non-toxic | Non-toxic |  |  |  |  |  |  |  |  | 
O=[N+]([O-])c1ccc(Oc2ccc(/C=N/NC(=S)Nc3ccccc3)cc2)cc1 | 4.95 | Non-toxic | Non-toxic |  |  |  |  |  |  |  |  | 
Cc1cc(Oc2ccc(/C=N/NC(=S)Nc3ccccc3)cc2)ccc1Cl | 6.03 | Non-toxic | Non-toxic | Active | inactive | inactive | inactive | inactive |  |  |  | 
Cc1cc(Oc2ccc(/C=N/NC(=S)Nc3ccc(F)cc3)cc2)ccc1Cl | 6.07 | Non-toxic | Non-toxic | Active | inactive | inactive | Active | inactive |  |  |  | 
Fc1ccc(NC(=S)N/N=C/c2ccc(Oc3ccc(Br)cc3)cc2)cc1 | 5.88 | Non-toxic | Non-toxic | Active | inactive | inactive | inactive | inactive |  |  |  | 
Cc1ccc(Oc2ccc(/C=N/NC(=S)Nc3ccccc3)cc2)cc1 | 5.39 | Non-toxic | Non-toxic |  |  |  |  |  |  |  |  | 
S=C(N/N=C/c1ccc(Oc2ccc(Br)cc2)cc1)Nc1ccccc1 | 5.62 | Non-toxic | Non-toxic | Active | inactive | Active | Active | inactive |  |  |  | 
Fc1ccc(NC(=S)N/N=C/c2ccc(Oc3ccc4ccccc4c3)cc2)cc1 | 6.2 | Non-toxic | Non-toxic | inactive | Active | Active | inactive | inactive |  |  |  | 
Cc1cc(Oc2ccc(/C=N/NC(=S)Nc3ccc(Cl)cc3)cc2)ccc1Cl | 6.59 | Non-toxic | Non-toxic | Active | inactive |  |  | inactive |  |  | 50 | 50
S=C(N/N=C/c1ccc(Oc2ccc3ccccc3c2)cc1)Nc1ccc(Br)cc1 | 6.93 | Non-toxic | Non-toxic |  |  |  |  |  |  |  |  | 
S=C(N/N=C/c1ccc(Oc2ccc(Cl)cc2)cc1)Nc1ccc(Cl)cc1 | 6.2 | Non-toxic | Non-toxic |  |  |  |  |  |  |  |  | 

Second part, led by results:

logP at 24 h [3] | SMILES | Activity (Mus musculus [1]) | Activity (Mus musculus [2]) | Activity (Mus musculus [4]) | Activity (Mus musculus [5]) | Activity (Mus musculus [6]) | Activity (Mus musculus [7]) | Activity (Mus musculus [8]) | Activity (Mus musculus [8]; route intraperitoneal) [%] | Activity (Mus musculus [4]; route intraperitoneal) [%] | Activity (Mus musculus [6]; route intraperitoneal) [%] | Activity (Mus musculus [7]; route intraperitoneal) [%]
5.52 | O=[N+]([O-])c1ccc(Oc2ccc(/C=N/NC(=S)Nc3ccc(Cl)cc3)cc2)cc1 | Non-toxic | Non-toxic |  |  |  |  |  |  |  |  | 
6.24 | S=C(N/N=C/c1ccc(Oc2ccc(Cl)cc2)cc1)Nc1ccc(Br)cc1 | Non-toxic | Non-toxic |  |  |  |  |  |  |  |  | 
5.52 | S=C(N/N=C/c1ccc(Oc2ccc3c(c2)OCO3)cc1)Nc1ccc(Br)cc1 | Non-toxic | Non-toxic |  |  |  |  |  |  |  |  | 
4.8 | S=C(N/N=C/c1ccc(Oc2ccc3c(c2)OCO3)cc1)Nc1ccccc1 | Non-toxic | Non-toxic |  |  |  |  |  |  |  |  | 
5.54 | S=C(N/N=C/c1ccc(Oc2ccc3c(c2)OCO3)cc1)Nc1ccc(Cl)cc1 | Non-toxic | Non-toxic |  |  |  |  |  |  |  |  | 
5.19 | Fc1ccc(NC(=S)N/N=C/c2ccc(Oc3ccc(F)cc3)cc2)cc1 | Non-toxic | Non-toxic | Active | inactive | Active | inactive |  | 50 |  |  | 
6.96 | S=C(N/N=C/c1ccc(Oc2ccc3ccccc3c2)cc1)Nc1ccc(Cl)cc1 | Non-toxic | Non-toxic |  |  |  |  |  |  |  |  | 
5.09 | Fc1ccc(NC(=S)N/N=C/c2ccc(Oc3ccccc3)cc2)cc1 | Non-toxic | Non-toxic | Active | inactive | inactive | inactive | Active |  |  |  | 
5.09 | Fc1ccc(Oc2ccc(/C=N/NC(=S)Nc3ccccc3)cc2)cc1 | Non-toxic | Non-toxic | inactive | inactive | inactive | Active | inactive |  |  |  | 
6.07 | S=C(N/N=C/c1ccc(Oc2ccc3ccccc3c2)cc1)Nc1ccccc1 | Non-toxic | Non-toxic |  |  |  |  |  |  |  |  | 
5.48 | Cc1ccc(Oc2ccc(/C=N/NC(=S)Nc3ccc(F)cc3)cc2)cc1 | Non-toxic | Non-toxic |  | inactive | inactive | inactive | Active |  | 50 |  | 
5.64 | S=C(N/N=C/c1ccc(Oc2ccccc2)cc1)Nc1ccc(Cl)cc1 | Non-toxic | Non-toxic |  |  |  |  |  |  |  |  | 
4.99 | Fc1ccc(NC(=S)N/N=C/c2ccc(Oc3ccc4c(c3)OCO4)cc2)cc1 | Non-toxic | Non-toxic |  |  |  |  |  |  |  |  | 
5.84 | Fc1ccc(Oc2ccc(/C=N/NC(=S)Nc3ccc(Cl)cc3)cc2)cc1 | Non-toxic | Non-toxic | Active | Active | Active | inactive | Active |  |  |  | 
4.9 | S=C(N/N=C/c1ccc(Oc2ccccc2)cc1)Nc1ccccc1 | Non-toxic | Non-toxic |  |  |  |  |  |  |  |  | 
4.89 | O=[N+]([O-])c1ccc(Oc2ccc(/C=N/NC(=S)Nc3ccc(F)cc3)cc2)cc1 | Non-toxic | Non-toxic |  | inactive | inactive | Active | inactive |  | 50 |  | 
5.52 | S=C(N/N=C/c1ccc(Oc2ccc(Cl)cc2)cc1)Nc1ccccc1 | Non-toxic | Non-toxic |  |  |  |  |  |  |  |  | 
